Source: ChEMBL document CHEMBL1275358, “Synthesis and anticancer activity of new 1-[(5 or 6-substituted 2-alkoxyquinoxalin-3-yl)aminocarbonyl]-4-(hetero)arylpiperazine derivatives” (Bioorg Med Chem, 2010)
Active and inactive are the calls of the source. The rule behind the calls is not given here.

Columns and labels:
[1] = Growth inhibition of human UMRC2 cells after 96 hrs by sulforhodamine B assay; type: functional, cell-based; conditions: UMRC2, 96 h
In short: (§1)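 SRB assay with 96 h exposure to a range of concentrations and a DMSO control. Cells were TCA-fixed, SRB-stained and read at 530 nm to give IC50. Cells were kept at 37 °C, 5% CO₂. All other lines were grown in RPMI1640 with 10% FBS, pyruvate, HEPES and P/S.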

[2] = system: SK-MEL-28; test: Growth inhibition of human SK-MEL-28 cells after 96 hrs by sulforhodamine B assay; type: functional, cell-based; conditions: SK-MEL-28, 96 h; in short: as §1
[3] = system: CAKI-1; test: Growth inhibition of human Caki1 cells after 96 hrs by sulforhodamine B assay; type: functional, cell-based; conditions: CAKI-1, 96 h; in short: as §1
[4] = system: HepG2; test: Growth inhibition of human HepG2 cells after 96 hrs by sulforhodamine B assay; type: functional, cell-based; conditions: HepG2, 96 h; in short: as §1
[5] = system: HCT-116; test: Growth inhibition of human HCT116 cells after 96 hrs by sulforhodamine B assay; type: functional, cell-based; conditions: HCT-116, 96 h; in short: as §1
[6] = system: A549; test: Growth inhibition of human A549 cells after 96 hrs by sulforhodamine B assay; type: functional, cell-based; conditions: A549, 96 h; in short: as §1
[7] = system: HT-29; test: Growth inhibition of human HT-29 cells after 96 hrs by sulforhodamine B assay; type: functional, cell-based; conditions: HT-29, 96 h; in short: as §1
[8] = system: MDA-MB-231; test: Growth inhibition of human MDA-MB-231 cells after 96 hrs by sulforhodamine B assay; type: functional, cell-based; conditions: MDA-MB-231, 96 h; in short: as §1
[9] = system: PANC-1; test: Growth inhibition of human PANC1 cells after 96 hrs by sulforhodamine B assay; type: functional, cell-based; conditions: PANC-1, 96 h; in short: as §1
[10] = system: HeLa; test: Growth inhibition of human HeLa cells after 96 hrs by sulforhodamine B assay; type: functional, cell-based; in short: as §1
[11] = system: U-251; test: Growth inhibition of human U251 cells after 96 hrs by sulforhodamine B assay; type: functional, cell-based; conditions: U-251, 96 h; in short: as §1
[12] = system: PC-3; test: Growth inhibition of human PC3 cells after 96 hrs by sulforhodamine B assay; type: functional, cell-based; conditions: PC-3, 96 h; in short: as §1
[13] = system: OVCAR-3; test: Growth inhibition of human OVCAR-3 cells after 96 hrs by sulforhodamine B assay; type: functional, cell-based; conditions: OVCAR-3, 96 h; in short: as §1
[14] = system: MKN-45; test: Growth inhibition of human MKN45 cells after 96 hrs by sulforhodamine B assay; type: functional, cell-based; conditions: MKN-45, 96 h; in short: as §1
[15] = system: MDA-MB-231; test: Growth inhibition of human MDA-MB-231 cells at 10 nM after 96 hrs by sulforhodamine B assay relative to control; type: functional; conditions: MDA-MB-231, 96 h
[16] = system: MDA-MB-231; test: Growth inhibition of human MDA-MB-231 cells at 5 nM after 96 hrs by sulforhodamine B assay relative to control; type: functional; conditions: MDA-MB-231, 96 h
[17] = system: MDA-MB-231; test: Growth inhibition of human MDA-MB-231 cells at 3 uM after 96 hrs by sulforhodamine B assay relative to control; type: functional; conditions: MDA-MB-231, 96 h
In short: (§2)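 MDA-MB-231 cells in DMEM with 10% FBS, 10 mM HEPES, P/S and 2 mM L-glutamine at 37 °C, 5% CO2, were treated in 96-well plates for 96 h, either alone or with a 20 nM co-treatment. They were then TCA-fixed, SRB-stained and read at 530 nm. Results are % growth inhibition versus untreated cells, with 0.5% DMSO as vehicle control, from triplicates in at least two experiments.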

[18] = system: MDA-MB-231; test: Growth inhibition of human MDA-MB-231 cells at 5 uM after 96 hrs by sulforhodamine B assay relative to control; type: functional; conditions: MDA-MB-231, 96 h; in short: as §2
[19] = system: MDA-MB-231; test: Growth inhibition of human MDA-MB-231 cells at 20 nM after 96 hrs by sulforhodamine B assay relative to control; type: functional; conditions: MDA-MB-231, 96 h
[20] = system: MDA-MB-231; test: Induction of apoptosis in human MDA-MB-231 cells assessed as decrease of Bcl-2 protein level at 70 nM after 24 to 72 hrs by Western blotting; type: functional, cell-based
In short: (§3)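 MDA-MB-231 cells were exposed to 70 nM for 24, 48 or 72 h alongside untreated controls. After a PBS wash, cells were lysed in 25 mM Tris-HCl pH 7.5, 300 mM NaCl, 1% Triton X-100 with protease inhibitors. Protein was quantified by BCA, run on SDS-PAGE and transferred to nitrocellulose. Blots were probed for p21WAF1, Bcl-2 and Bad, with β-actin as the loading control.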

[21] = system: MDA-MB-231; test: Induction of apoptosis in human MDA-MB-231 cells assessed as increase of p21 WAF1 protein level at 70 nM after 24 to 72 hrs by Western blotting; type: functional, cell-based; in short: as §3
[22] = system: MDA-MB-231; test: Induction of apoptosis in human MDA-MB-231 cells assessed as PARP fragmentation; type: functional, cell-based
[23] = system: MDA-MB-231; test: Induction of apoptosis in human MDA-MB-231 cells assessed as DNA fragmentation; type: functional, cell-based
[24] = system: MDA-MB-231; test: Cell cycle arrest in human MDA-MB-231 cells assessed as accumulation at G2/M phase at 0.02 to 0.2 uM after 3 to 12 hrs using propidium iodide staining; type: functional, cell-based
[25] = system: HCT-116; test: Resistant index, ratio of IC50 for human HCT15 cells to IC50 for human HCT116 cells; type: functional
[26] = system: HCT-15; test: Growth inhibition of human HCT15 cells after 96 hrs by sulforhodamine B assay; type: functional, cell-based; conditions: HCT-15, 96 h
In short: as §1, with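 “CO₂. MDA-MB-231, HCT116, Caki-1, UMRC2 and PANC-1 were grown in DMEM with 10% FBS, HEPES, P/S and glutamine.” for “CO₂.”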

[27] = system: MDA-MB-231; test: Growth inhibition of human MDA-MB-231 cells at 0.2 uM after 96 hrs by sulforhodamine B assay relative to control; type: functional; conditions: MDA-MB-231, 96 h
[28] = system: MDA-MB-231; test: Growth inhibition of human MDA-MB-231 cells at 0.1 uM after 96 hrs by sulforhodamine B assay relative to control; type: functional; conditions: MDA-MB-231, 96 h

Row | Structure (SMILES) | IC50 [1] | IC50 [2] | IC50 [3] | IC50 [4] | IC50 [5] | IC50 [6] | IC50 [7] | IC50 [8] | IC50 [9] | IC50 [10] | IC50 [11] | IC50 [12] | IC50 [13] | IC50 [14] | also measured
1 | COc1cc(OC)cc(N2CCN(C(=O)Nc3nc4cc(Cl)ccc4nc3OC)CC2)c1 | 65 nM | 110 nM | 53 nM | 63 nM | 68 nM | 73 nM | 79 nM | 50 nM | 98 nM | 73 nM | 56 nM | 76 nM | 42 nM | 64 nM | –
2 | COc1cc(OC)cc(N2CCN(C(=O)Nc3nc4c(OC)cccc4nc3OC)CC2)c1 | 29 nM | 68 nM | 33 nM | 57 nM | 60 nM | 64 nM | 74 nM | 56 nM | 42 nM | 63 nM | 58 nM | 57 nM | 44 nM | 52 nM | –
3 | COc1cc(OC)cc(N2CCN(C(=O)Nc3nc4c(C)cccc4nc3OC)CC2)c1 | 30 nM | 64 nM | 32 nM | 63 nM | 50 nM | 56 nM | 55 nM | 60 nM | 54 nM | 62 nM | 54 nM | 57 nM | 39 nM | 57 nM | –
4 | COc1cccc2c1C(=O)c1c(O)c3c(c(O)c1C2=O)C[C@@](O)(C(=O)CO)C[C@@H]3O[C@H]1C[C@H](N)[C@H](O)[C@H](C)O1 [DOXORUBICIN] | – | – | – | – | – | – | – | – | – | – | – | – | – | – | inhibition at 0.01 µM [15]: 59.2%; inhibition at 0.005 µM [16]: 4.2%
5 | O=c1[nH]cc(F)c(=O)[nH]1 [FLUOROURACIL] | – | – | – | – | – | – | – | – | – | – | – | – | – | – | inhibition at 3 µM [17]: 3.3%; inhibition at 5 µM [18]: 41.6%
6 | COc1cc(OC)cc(N2CCN(C(=O)Nc3nc4cc(F)ccc4nc3OC)CC2)c1 [SUPINOXIN] | 13 nM | 20 nM | 11 nM | 19 nM | 20 nM | 21 nM | 21 nM | 12 nM | 21 nM | 21 nM | 15 nM | 21 nM | 12 nM | 20 nM | inhibition at 0.02 µM [19]: 14%; Activity [20]: Active; Activity [21]: Active; Activity [22]: Active; Activity [23]: Active; Activity [24]: Active; Ratio IC50 [25]: 0.72; IC50 [26]: 21 nM
7 | CC(=O)O[C@H]1C(=O)[C@@]2(C)[C@H]([C@H](OC(=O)c3ccccc3)[C@]3(O)C[C@H](OC(=O)[C@H](O)[C@@H](NC(=O)c4ccccc4)c4ccccc4)C(C)=C1C3(C)C)[C@]1(OC(C)=O)CO[C@@H]1C[C@@H]2O [PACLITAXEL] | – | – | – | – | 2 nM | – | – | – | – | – | – | – | – | – | Ratio IC50 [25]: 70; IC50 [26]: 140 nM
8 | Nc1ccn([C@@H]2O[C@H](CO)[C@@H](O)C2(F)F)c(=O)n1 [GEMCITABINE] | – | – | – | – | – | – | – | – | – | – | – | – | – | – | inhibition at 0.2 µM [27]: 17.7%; inhibition at 0.1 µM [28]: 1%
9 | COc1cc(OC)cc(N2CCN(C(=O)Nc3nc4cc(C)ccc4nc3OC)CC2)c1 | 39 nM | 47 nM | 29 nM | 45 nM | 47 nM | 55 nM | 48 nM | 32 nM | 70 nM | 51 nM | 31 nM | 63 nM | 23 nM | 40 nM | –
